Laboratory results published in ChEMBL document CHEMBL1121565, “Antiarrhythmic activity of amitriptyline analogues in conscious dogs after myocardial infarction: cyproheptadinium methiodide” (1980).

Experiments:
Canis familiaris [1] = assay: Evaluated for the antiarrhythmic activity in conscious dogs after myocardial infarction by observing 50% reduction in ectopic rate..; format: functional, Canis lupus familiaris, Heart
Summary of the method: (§1)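 After 30-45 min of adjustment with lead II ECG recording (about 80-85% ectopic complexes), drug was given iv through a foreleg vein in 0.5 mL increments at 2-min intervals. Dosing stopped at sinus rhythm or 3.0 mg/kg total.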

Canis familiaris [2] = assay: Evaluated for the antiarrhythmic activity in conscious dogs after myocardial infarction by observing for conversion to sinus rhythm.; format: functional, Canis lupus familiaris, Heart; summary of the method: as §1
Canis familiaris [3] = species on record: Canis familiaris; assay: Myocardial contractility was measured in dogs prior to the treatment with compound; format: functional, Canis lupus familiaris, Myocardium
Summary of the method: (§2)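 Anesthetized dogs with no cardiac insult were allowed about 30 min to stabilize after surgery, then given 25 µg/kg iv, followed by 50 µg/kg 30 min later. Arterial pressure, lead II ECG from limb needle electrodes, ECG-derived heart rate and left ventricular dp/dt at 50 mmHg developed pressure were recorded at 100 mm/s. Values before and 5 min after dosing were compared by Student's t test, p < 0.05.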

Canis familiaris [4] = species on record: Canis familiaris; assay: Heart beat rate was measured in dogs prior to the treatment with compound; format: functional, Canis lupus familiaris; summary of the method: as §2
Canis familiaris [5] = assay: Compound was tested for its activity against altering of mean arterial blood pressure when administered with a dose of 25 ug/Kg; Could not significantly alter; format: functional, organism-based; conditions: Canis lupus familiaris; Artery; summary of the method: as §2
Canis familiaris [6] = assay: Heart beat rate was measured in dogs after 5 min of administration of 25 ug/Kg dose of the compound; format: functional, Canis lupus familiaris; summary of the method: as §2
Canis familiaris [7] = assay: Heart beat rate was measured in dogs after subsequent administration of 50 micorg/Kg 30 min after administration of 25 ug/Kg dose of the compound; format: functional, Canis lupus familiaris; summary of the method: as §2
Canis familiaris [8] = assay: Myocardial contractility was measured in dogs after 5 min of administration of 25 ug/Kg dose of the compound; format: functional, Canis lupus familiaris, Myocardium; summary of the method: as §2

| SMILES | Dose (Canis familiaris [1]) | Dose (Canis familiaris [2]) | Activity (Canis familiaris [3]) | Heart beat (Canis familiaris [4]) | Activity (Canis familiaris [5]) | Heart beat (Canis familiaris [6]) | Heart beat (Canis familiaris [7]) | Activity (Canis familiaris [8]) |
| --- | --- | --- | --- | --- | --- | --- | --- | --- |
| CCN(CC)CC(=O)Nc1c(C)cccc1C.Cl | 5.54 µM/kg | 9.97 µM/kg | – | – | – | – | – | – |
| C[N+]1(C)CCC(=C2c3ccccc3C=Cc3ccccc32)CC1.[I-] | 0.03 µM/kg | 0.042 µM/kg | 2333 mmHg s-1 | 148 beats min-1 | Could not significantly alter | 174 beats min-1 | 196 beats min-1 | 3250 mmHg s-1 |
| CN1CCC(=C2c3ccccc3C=Cc3ccccc32)CC1 [CYPROHEPTADINE] | 0.69 µM/kg | 1.04 µM/kg | – | – | – | – | – | – |
| CN(C)CCC=C1c2ccccc2C=Cc2ccccc21 [CYCLOBENZAPRINE] | 3.99 µM/kg | 6.17 µM/kg | – | – | – | – | – | – |
| CN(C)CCC=C1c2ccccc2CCc2ccccc21 [AMITRIPTYLINE] | 3.97 µM/kg | 4.69 µM/kg | – | – | – | – | – | – |
